Assay results pooled from the literature.
Lines come from different studies, so protocols differ.
Target: SRSF protein kinase 3 (SRPK3, Homo sapiens, UniProt Q9UPE1)

| SMILES | assay | setting | remaining binding [%] |
| --- | --- | --- | --- |
| c1cnn2ncc(-c3ccnc(N4CCC45COC5)n3)c2c1 | binding | 1 µM | 66 |
| O=C(c1ccc(Nc2nccc(-c3cc4ccccc4s3)n2)cc1)N1CCC(N2CCCC2)CC1 | binding, competition with immobilised ligand | 1 µM | 100 |
| CN(c1nccc(-c2cnn3ncccc23)n1)C1CC1 | binding | 1 µM | 83 |
| O=C(NCCCN1CCOCC1)c1ccc(Nc2ncc(Cl)c(-c3ccc(Cl)s3)n2)cc1 | binding, competition with immobilised ligand | 1 µM | 100 |
| N[C@H]1CCN(c2nccc(-c3cnn4ncccc34)n2)C1 | binding | 1 µM | 66 |
| CCS(=O)(=O)c1cc2cc(C[C@@](O)(CC(C)(C)c3ccc(F)cc3C(N)=O)C(F)(F)F)[nH]c2cn1 | cell-free assay, competition with immobilised ligand | 1 µM | 100 |
| C=CC(=O)N1CCC(C(=O)NCC(=O)N2CCN(c3nc(-c4cnc(N)nc4C(F)F)nc(N4CCOCC4)n3)CC2)CC1 | binding, competition with immobilised ligand | 1 µM | 99 |
| Cc1c(NC(=O)c2cc(C(N)=O)nc3cc(F)ccc23)c(C(F)(F)F)nn1Cc1ccc(C#N)cc1 | cell-free assay, competition with immobilised ligand | 1 µM | 100 |
| O=C(Nc1c[nH]nc1C(=O)NC1CCNCC1)c1cc(F)cc(F)c1 | binding, competition with immobilised ligand | 1 µM | 88 |
| CCN1CCN(Cc2ccc(C(=O)Nc3ccc(C)c(Oc4ccc5c(c4)CC(=O)N5)c3)cc2C(F)(F)F)CC1 | binding, competition with immobilised ligand | 1 µM | 99 |
| CNC(=O)[C@@H]1CC[C@@H](n2c(-c3ccc4cnccc4c3)nc3ccc(C(=O)NCc4cccc(C(N)=O)c4)cc32)C1 | binding, competition with immobilised ligand | 1 µM | 92 |
| F[C@@H]1CCN(c2nccc(-c3cnn4ncccc34)n2)C1 | binding | 1 µM | 100 |
| COc1ncc2cc3ccccc3nc2c1C#N | cell-free assay, competition with immobilised ligand | 5 µM | 98 |
| CC(=O)N1CCC(c2ccc(C(=O)NC3=NCCN3)cc2C(F)(F)F)CC1 | cell-free assay, competition with immobilised ligand | 1 µM | 100 |
| COc1cnc(Nc2cccc(S(N)(=O)=O)c2)nc1N1CCN(c2ccccc2)CC1 | binding, competition with immobilised ligand | 1 µM | 95 |
| C[C@H]1CCN(c2nccc(-c3cnn4ncccc34)n2)C1 | binding | 1 µM | 68 |
| CCC(=N\O)/C(C)=C/c1ccc(F)cc1 | cell-free assay, competition with immobilised ligand | 1 µM | 91 |
| CN(CCCC(F)(F)F)c1nccc(-c2cnn3ncccc23)n1 | binding | 1 µM | 100 |
| C[C@@H]1CN(c2cc(-c3n[nH]c4ccc(OC5(C)CC5)cc34)ncn2)C[C@H](C)O1 | cell-free assay, competition with immobilised ligand | 0.1 µM | 100 |
| Nc1ncc2c(n1)-c1c([nH]c3ccc(C#CC4CC4)cc13)CCCC2 | binding, competition with immobilised ligand | 1 µM | 90 |
| CCCOc1ccc([C@@H]2[C@@H](C(=O)O)[C@H](c3ccc4c(c3)OCO4)CN2CC(=O)Nc2c(CC)cccc2CC)cc1 | cell-free assay, competition with immobilised ligand | 1 µM | 93 |
| C[C@@H]1CN(c2ccc3ncc(-c4ccc5[nH]nc(C6CC6)c5c4)n3n2)C[C@H](C)O1 | binding, competition with immobilised ligand | 0.5 µM | 85 |
| COc1ccc2c(O[C@@H]3C[C@H]4C(=O)N[C@]5(C(=O)O)CC5/C=C\CCCCC[C@H](NC(=O)OC5CCCC5)C(=O)N4C3)cc(-c3csc(NC(=O)C(C)C)n3)nc2c1C (stereo partly drawn) | cell-free assay, competition with immobilised ligand | 1 µM | 57 |
| CN(C)c1ncc(F)c(-c2cnn3ncccc23)n1 | binding | 1 µM | 100 |
